System: MS2 coat protein
Experiment: apparent Kd, MS2 coat protein; higher = weaker binding; RNA-MaP array; FMN 200 µM where present
Outline: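 Green signal was scaled to red-channel RNA signal and control-cluster median Fmax, and the apparent Kd was taken as the median of filtered per-cluster binding-curve fits. The binding series used SNAP-549-labelled MS2 coat protein from 0.7 or 1.5 nM, doubling to 3 µM, on designs transcribed by stalled E. coli RNA polymerase on Illumina sequencing-chip clusters. Each series ran without and then with constant ligand in 100 mM Tris-HCl pH 7.5, 80 mM KCl, 4 mM MgCl2, BSA, DTT, yeast tRNA and Tween-20.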

[1] = designed as: OFF switch for flavin mononucleotide, no ligand
[2] = ligand present: flavin mononucleotide, designed as: OFF switch for flavin mononucleotide
[3] = designed as: ON switch for flavin mononucleotide, no ligand
[4] = ligand present: flavin mononucleotide, designed as: ON switch for flavin mononucleotide

| Sequence | apparent Kd [1] | apparent Kd [2] | apparent Kd [3] | apparent Kd [4] |
| --- | --- | --- | --- | --- |
| GCAUGCAAGUAGAAGGUCGGAUAUUUUGAUACCGAAGGAUAUGCAGAAUCAUAUCCACAUGAUAACAUGAGGAUCACCCAUGUA | 15.3 nM | 12.7 nM |  |  |
| CAGCGCUGUCGAGAGGAUAUGCGGUGAUGGACAUGAGGAUCACCCAUGUUAGCGAUAGUAUUACGGUAGAAGGCUCUACAGCUGC |  |  | 92.2 nM | 16.7 nM |
| UGUGUGUGGGCAGGAUAUGCAUGAAUAUAUAUGAUGUAGUAUGAUGUAACAUGAGGAUCACCCAUGUAGAAGGGCCGGUGUAUG | 133 nM | 133 nM |  |  |
| AAAAAGCGAGGAUAUACAUGAGGAUCACCCAUGUCAAAAAAAUAGAAAAAAAUAAAAAGUAGAAGGCGCAAAAA | 58.8 nM | 58.4 nM |  |  |
| UGAACUAUGUAGAAGGCCCGCAUGAAAAUGACGGGAGGAUAUACAUGAGGAUCACCCAUGUGAAGAGCAAGAGGGUUUAACAGA | 282 nM | 163 nM |  |  |
| GCGCAUUUAAGAUUUAUAUAAUUGUCAGAAGGUGAAAAGACGACAUGAGGAUCACCCAUGUAAUUCAAGGAUAUGAUUUAGCGC |  |  | 34.3 nM | 13.3 nM |
| ACAAGAUCAGGAUAUACAUGAGGAUCACCCAUGUAUAUCAAAAAAGGGCUUUCUACAUGUAGAAGGGAUCUUGU | 13.9 nM | 11.8 nM |  |  |
| GGAGUACAUGAGGAUCACCCAUGUUGGAACGAAGUAGGAUAUGUACAAUAUUAAAUAAAAACAGAAGGACUAAUAA |  |  | 62.4 nM | 39 nM |
| UAAAUUUUAUGAUAUUAUGACAUUAGAAGGCUGUACAUGUUGAUACAUGAGGAUCACCCAUGUAUAGAGGAUAUAGACAAUUAU | 40.5 nM | 92.6 nM |  |  |
| UUGAGGUAGGAGAAGGACAGAGGCGGAAACACAAACAUGAGGAUCACCCAUGUAGGAUAUCCUACCUAACGAGGAUACCUCAAG | 14.7 nM | 26.7 nM |  |  |
| GUGCACACUCGAGGAUAUCGGAGUUUUCUCCUUCGAGAAGGCGAUUCGUGCCGUGUUAUUCUGGACAUGAGGAUCACCCAUGUG |  |  | 110 nM | 36.5 nM |
| UGUCGGAGCAGAGGAUAUUACAUGAGGAUCACCCAUGUAUGAACCAAUAGCUGGAAACAGCAAUGUAAGAAGGCUGCUCCGGCA | 11.8 nM | 186 nM |  |  |
| CUGUUACAUGAGGAUCACCCAUGUCAGGAUAUUUCUAUAGCGUCCUGCCGACGCAUAGAAAGAAGGGAUGGUGA | 48.6 nM | 83.8 nM |  |  |
| UGUGUGUGGGCAGGAUAUGCAUGAAUAUAUAUGAUGUAGUGUGAUGUAACAUGAGGAUCACCCAUGUAGAAGGGCCGGUGUAUG | 145 nM | 234 nM |  |  |
| GUCGGAUGUAUAGGAUAUCGACUGGAUAACAGUCGAGAAGGAUACAUGAGGAUCACCCAUGUAAUAAUAAUAAUAAUAACCGAC | 12.8 nM | 24.6 nM |  |  |
| GGAGAACAUGAGGAUCACCCAUGUGAGCGGUAGCUAGGAUAUGCGGGAAGGAAGAGAGAAGCAGAAGGAGUCGGUA |  |  | 36.1 nM | 22.9 nM |
| ACAAGGCAUGUAGGAUAUCCAUUGCGUCGCGAUGGAGAAGGACAACACACAUGAGGAUCACCCAUGUGAUCACCCAUGUCGUGU | 356 nM | 418 nM |  |  |
| GCACUGGAUGUAGGAUAUCAGGACGAUAAGUCCUGAGAAGGACAUGAGGAUCACCCAUGUCUCAUAAACCAGUGCUAUAAUAUA | 14.6 nM | 18.8 nM |  |  |
| UGUAUACAGUCAGGAUAUCAUAGGUUGGUGCUUCUCCAGUGGUACAUGAGGAUCACCCAUGUUUAUGAGAAGGGACUAUUACCU | 7.82 nM | 15.1 nM |  |  |
| AAUGUAUCCUCGGGAUCCACAUGAGGAUCACCCAUGUAGACUCAGGAUAUCCAAUGCGUUGGCAGGGAGAAGGGAGCUCGCAUG | 33.7 nM | 38.7 nM |  |  |
| CGUACCAUGUAGAAGGCAUAUCUCAAAGAGAUAUGAGGAUAUACAUGAGGAUCACCCAUGUAAAUGUACUCCAGGAAACUGGAA | 47.8 nM | 222 nM |  |  |
| AUCCAGGUAACAUGAGGAUCACCCAUGUUCCUUCGCUCUGGCGAGGAUAUGAAGGGAUUGUCCCAUCAGAAGGCGCAUGGGUGC |  |  | 46.7 nM | 57.5 nM |
| UUCAUGUGAGGAUAUAGUACUUCUUCUAUUAUUAUUGAGUACUAGAAGGCACAUGAGGAUCACCCAUGUAGUAC | 58 nM | 20.9 nM |  |  |
